DAGLB inhibitor: blocks human DAGLB lipase activity; inhibition, % at 5.17 µM; HEK293T DAGLB membrane lysate, EnzChek fluorogenic substrate; AID 504411; 0.059% of 340,000 active; in the data active = inhibition above about 34%;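 note: 0% = enzyme with vehicle and 100% = wells lacking enzyme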
HTRA1 inhibitor: blocks human HTRA1 serine peptidase; 0.5% of 340,000 active; AID 504803; inhibition, % at 5.96 µM; Q92743; recombinant HTRA1, FP-rhodamine activity-based probe, fluorescence polarization; in the data active = inhibition above about 36%;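 note: 0% = enzyme with DMSO and 100% = wells lacking enzyme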
TCR-CD3 inh: inhibitors of human TCR-CD3 interaction; TAMRA-labeled TCR probe fluorescence, biochemical; inhibition, % at 9.4 µM; 0.37% of 360,000 active; AID 651800; in the data active = inhibition above about 19%;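 note: recombinant mutant TCR 2C K166C tagged with TAMRA read by polarization; 0% = receptor in buffer alone and 100% = receptor with positive control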
SIAE primary: inhibitors of human sialic acid acetylesterase SIAE | Q9HAT2 | SIAE FP-Rh probe binding, fluorescence polarization | inhibition, % at 9.66 µM | 0.69% of 370,000 active | AID 1053197;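 active = inhibition above a cutoff: mean of compounds within the control limits plus 3 SD of those, cut at about 17% in these data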;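 note: 0% = plate median of compound wells and 100% = probe without SIAE protein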
mABHD4 FP: inhibits mouse alpha/beta hydrolase domain 4; Q8VD66; purified mABHD4, FP-Rh probe fluorescence polarization; inhibition, % at 8.92 µM; 0.54% of 370,000 active; AID 720543;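 active = inhibition exceeding the mean over every tested compound plus 3 SD, cut at about 30% in these data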;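 note: 0% = plate median of compound wells and 100% = S159A mutant with DMSO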
Target sequence (Q8VD66 whole entry, looked up, the tested form may be a part): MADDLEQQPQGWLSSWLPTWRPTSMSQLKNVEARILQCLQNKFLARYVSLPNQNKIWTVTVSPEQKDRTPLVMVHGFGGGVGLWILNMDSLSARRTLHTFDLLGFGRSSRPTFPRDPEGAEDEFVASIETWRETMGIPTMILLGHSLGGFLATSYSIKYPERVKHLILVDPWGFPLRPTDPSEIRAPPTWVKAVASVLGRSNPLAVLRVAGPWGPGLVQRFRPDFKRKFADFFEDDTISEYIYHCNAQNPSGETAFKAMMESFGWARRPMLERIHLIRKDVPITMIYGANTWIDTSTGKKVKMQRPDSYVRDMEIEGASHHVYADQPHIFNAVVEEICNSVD
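Material: mouse ABHD4 enzyme, wild type; Benchmarks: S159A mutant high control, sample median low control; Buffer or medium: HEPES pH 7.0, NaCl, Pluronic buffer; Signal: fluorescence polarization; Read-out: percent inhibition of probe binding, normalized to plate controls; Timing: pre-incubation 45 min, probe exposure 60 min, at 25 °C; Dosing: 8.92 µM, single dose.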
SIAE confirm: human SIAE inhibition, confirmation; shares compounds with SIAE primary; SIAE FP-Rh activity-based probe, fluorescence polarization; inhibition, % at 9.66 µM; 13% of 2,300 active;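 active = mean inhibition of the replicates above the hit cutoff set in the primary screen, cut at about 17% in these data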;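 note: 0% = SIAE with DMSO and probe and 100% = probe without SIAE; inhibitors lower polarization as more probe stays unbound to SIAE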
An asterisk follows results filed as active. This is a sample that favours compounds with a hit; in the whole collection about 1.5% have one here.

Results for CCOC(=O)N1[C@@H]2C=C(C)[C@@H]2[C@@H]2[C@@H](C)C(=O)N21 ?
DAGLB inhibitor: -3; HTRA1 inhibitor: 5; TCR-CD3 inh: 3; SIAE primary: 78*; mABHD4 FP: 0; SIAE confirm: 86*

What do the screens show for `CCCC(C(=O)NC1CCCC1)N(Cc1ccc2c(c1)OCO2)C(=O)c1snc(C(N)=O)c1N` (configuration not stated)?
DAGLB inhibitor: -4; HTRA1 inhibitor: -1; TCR-CD3 inh: 3; SIAE primary: 24*; mABHD4 FP: 1; SIAE confirm: 3

How did COc1cc(NC(=O)CN2c3cccc4cccc(c34)S2(=O)=O)cc(OC)c1OC do in these assays?
DAGLB inhibitor: 1; HTRA1 inhibitor: -3; TCR-CD3 inh: 5; SIAE primary: 29*; mABHD4 FP: 10; SIAE confirm: -5

What do the screens show for `Cc1ccc(Nc2nc(/N=C/NO)n[nH]2)cc1C`?
DAGLB inhibitor: 2; HTRA1 inhibitor: 3; TCR-CD3 inh: 6; SIAE primary: 26*; mABHD4 FP: 3; SIAE confirm: 2

How did O=C(NNC(=O)c1ccc2c(=O)n3c(nc2c1)CCC3)c1ccc(F)cc1 do in these assays?
DAGLB inhibitor: 5; HTRA1 inhibitor: 2; TCR-CD3 inh: -1; SIAE primary: 23*; mABHD4 FP: 2; SIAE confirm: 3

How did O=c1c2c([N+](=O)[O-])cc([N+](=O)[O-])cc2sn1-c1ccc(Br)cc1 do in these assays?
DAGLB inhibitor: 29; HTRA1 inhibitor: 4

Results for COc1ccc(NC(=O)C2(C)CCN2C(=O)c2ccc(C(C)(C)C)cc2)cc1OC (configuration not stated) ?
TCR-CD3 inh: -1; SIAE primary: 3; mABHD4 FP: 5

How did O=C(N=Nc1c(O)[nH]c2c(Cl)cc(Cl)cc12)c1ccccc1O do in these assays?
TCR-CD3 inh: 8; SIAE primary: 29*; mABHD4 FP: 20; SIAE confirm: -3

Results for O=C(COC(=O)C1CCN(S(=O)(=O)c2ccc3c(c2)OCCO3)CC1)Nc1cccc2ccccc12 ?
DAGLB inhibitor: -3; HTRA1 inhibitor: 2; TCR-CD3 inh: -2; SIAE primary: 18*; mABHD4 FP: 0; SIAE confirm: -1

Results for O=[N+]([O-])c1ccc(NC2CCCC2)cc1 ?
DAGLB inhibitor: -1; HTRA1 inhibitor: -9; TCR-CD3 inh: 3; SIAE primary: 19*; mABHD4 FP: 4; SIAE confirm: 1

What do the screens show for `O=C(O)c1cn(-c2ccc(F)c(F)c2)c2c(F)c(F)c(F)c(F)c2c1=O`?
DAGLB inhibitor: -1; HTRA1 inhibitor: -5; TCR-CD3 inh: 6; SIAE primary: 20*; mABHD4 FP: 2; SIAE confirm: 2

What do the screens show for `CC(C)(C)c1n[nH]c(=S)n(/N=C/c2cccs2)c1=O`?
DAGLB inhibitor: -1; HTRA1 inhibitor: 5; TCR-CD3 inh: -2; SIAE primary: -2; mABHD4 FP: -2

How did COc1cccc(/C=C/C(=O)c2ccc(NC3=NCCCS3)cc2)c1 do in these assays?
DAGLB inhibitor: -1; HTRA1 inhibitor: -30; TCR-CD3 inh: 10; SIAE primary: 5; mABHD4 FP: 14

How did COC(=O)[C@H](C(C)C)N(CCc1cn(CC2CCCCC2)nn1)S(=O)(=O)c1ccc(F)cc1Br do in these assays?
SIAE primary: -2; mABHD4 FP: 1

What do the screens show for `CCOC(=O)COn1c(=O)c(-c2ccc(Br)cc2)[n+]([O-])c2ccccc21`?
DAGLB inhibitor: -4; HTRA1 inhibitor: 3; TCR-CD3 inh: -4; SIAE primary: 17*; mABHD4 FP: -5; SIAE confirm: -1

Results for COc1ccc(C2/C(=C(/O)c3ccc(C)cc3)C(=O)C(=O)N2C)cc1 (configuration not stated) ?
DAGLB inhibitor: 2; HTRA1 inhibitor: -5; TCR-CD3 inh: 2; SIAE primary: 12; mABHD4 FP: 1

Results for N#Cc1ccc2nc(-c3ccc(CN4CCC5(CC4)CNc4ccccc45)cc3)c(-c3ccccc3)nc2c1 ?
TCR-CD3 inh: -1; SIAE primary: 6; mABHD4 FP: 5

Results for CN(C)C(=S)Nc1cccc(-c2n[nH]c(=S)o2)c1 ?
DAGLB inhibitor: -2; HTRA1 inhibitor: 3; TCR-CD3 inh: 2; SIAE primary: 15; mABHD4 FP: 4

Results for NC(=O)CC(NC(=O)c1ccccc1)c1ccc(NCCc2cccc(F)c2)c([N+](=O)[O-])c1 (configuration not stated) ?
DAGLB inhibitor: 14; HTRA1 inhibitor: -4; TCR-CD3 inh: 5; SIAE primary: -11; mABHD4 FP: -3

What do the screens show for `Cc1cc(N2CCCC2)n2nc(C)nc2n1`?
DAGLB inhibitor: 1; HTRA1 inhibitor: 2; TCR-CD3 inh: -7; SIAE primary: 19*; mABHD4 FP: -8; SIAE confirm: -3

How did COCc1[nH]nc2c1C(c1cccc(C(F)(F)F)c1)NC2=O (configuration not stated) do in these assays?
TCR-CD3 inh: 8; SIAE primary: 2; mABHD4 FP: 4

Results for CCOc1ccc(NC(=O)Nc2ccc3c(c2)N(C)C(=O)CS3)cc1 ?
DAGLB inhibitor: -1; HTRA1 inhibitor: -4; TCR-CD3 inh: 1; SIAE primary: 18*; mABHD4 FP: 2; SIAE confirm: -1

What do the screens show for `CN(C)N1C(N)=C(C#N)C(c2ccc(F)cc2)C2=C1CCCC2=O` (configuration not stated)?
DAGLB inhibitor: 0; HTRA1 inhibitor: 0; TCR-CD3 inh: -5; SIAE primary: 19*; mABHD4 FP: 2; SIAE confirm: 5

What do the screens show for `COCCSc1nnc(NC(=O)c2ccc3c(c2)OCO3)s1`?
DAGLB inhibitor: 1; HTRA1 inhibitor: 9; TCR-CD3 inh: -1; SIAE primary: 18*; mABHD4 FP: 4; SIAE confirm: -2

Results for CCOC(=O)c1cnc(SCC(=O)OCC(=O)N(CC)C2CCS(=O)(=O)C2)nc1N (configuration not stated) ?
DAGLB inhibitor: 3; HTRA1 inhibitor: -1; TCR-CD3 inh: 0; SIAE primary: 4; mABHD4 FP: -3

Results for Cc1cc(C)c(NC(=O)C2=COCCO2)c(C)c1 ?
DAGLB inhibitor: 2; HTRA1 inhibitor: 2; TCR-CD3 inh: -1; SIAE primary: 17*; mABHD4 FP: 1; SIAE confirm: 4

How did Cc1csc(Nc2ccc(Cl)cc2)n1 do in these assays?
DAGLB inhibitor: -1; HTRA1 inhibitor: -2; TCR-CD3 inh: 3; SIAE primary: 19*; mABHD4 FP: -2; SIAE confirm: 1

Compound activity deposited in PubChem by The Scripps Research Institute Molecular Screening Center.
